High-throughput results deposited in PubChem BioAssay by several laboratories.
A selection: hits, their analogues and other compounds. The true share with any hit is near 2.3%.
Insulin prom up = MIN6 insulin promoter up-regulation; 190,000 compounds, 0.3% hits; z-score at 5 µM; MIN6 insulin promoter-GFP reporter, high-content imaging; hits give high values;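 active = z-score above 3 at 5 µM with at least 500 cells counted in the well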
Autophagy mod = alters autophagy in cells | 190,000 compounds, 0.98% hits | calls only at 10 µM (by protocol) | MEF GFP-LC3 puncta imaging; test concentration mostly 10 µM;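 active = percentage of spot-positive cells more than 3 SD above its plate mean, without a fluorescence outlier flag or 80% toxicity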;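 note: spot-positive cell cutoff set from DMSO-treated cells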
MT stabilizer = microtubule stabilization, imaging screen. % tubulin-high responders, % at 10 µM. AID 2205. 200,000 compounds, 0.83% hits. HeLa tubulin immunostaining HCS, 24 h; share of cells brighter than vehicle mean+2SD;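 active = plate Z-score above 3 for both tubulin-high and condensed-nucleus cell shares, with cell loss under 80%, at 10 µM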;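 note: anti alpha tubulin signal scored within the nucleus-defined area of each cell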
bCat nuc transl = beta-catenin nuclear translocation modulation | HeLa beta-catenin nuclear translocation, immunofluorescence imaging | nuclear translocation activity, % at 5 µM | AID 1665 | 190,000 compounds, 0.3% hits;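 active = nuclear translocation activity above 50% at 5 µM, with a well cell count of 50 or more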;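 note: per-cell ratio of nuclear to cytoplasmic median beta-catenin stain intensity; plate controls were DMSO negative control for no effect and GSK-3 inhibitor IX positive control for full effect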
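Signal – beta-catenin immunofluorescence imaging with DAPI · Test system – human HeLa cell line · Dosing – 5 µM primary single dose, 0.1% DMSO, 0.02–20 µM confirmation series · Measure – % activation, nuclear-to-cytoplasmic median beta-catenin signal ratio per cell · Incubation – 24 h compound exposure at 37°C, 5% CO2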
Dynein transport = blocks dynein driven cargo transport along microtubules. 3617.4 mouse cells, GR-EGFP nuclear translocation imaging; test concentration mostly 20 µM; stimulated with dexamethasone, 1 µM; hits give low values. 220,000 compounds, 0.47% hits. z-score, hits read low;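 active = plate z-score of nuclear minus cytoplasmic receptor signal below a set negative limit, without overly bright fluorescence or cell loss, cut at about -3.5 in these data, passing the limit was not always enough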;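 note: z-score of nuclear minus cytoplasmic ring GR-EGFP intensity difference per well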
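Buffer or medium – tet-free medium with charcoal-stripped serum · Signal – automated 10x imaging of fixed Hoechst-stained cells · Also added – dexamethasone agonist, 1.0 µM final, for 30 min · Incubation – induction 48 h, compound 1 h, agonist 30 min · Read-out – GR-EGFP nuclear translocation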
Dynein confirm = dynein cargo transport inhibition, confirmation; shares compounds with Dynein transport; 3617.4 GR-EGFP nuclear translocation imaging, dexamethasone-induced; calls only at 20 µM; 1,000 compounds, 69% hits;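 active = inhibition of receptor movement into the nucleus at or above a set limit in both runs, with normal cell brightness and cell count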;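 note: dexamethasone at 1 µM final in well for 30 min; nuclear minus cytoplasmic GR-EGFP mean intensity difference in channel 2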
Numbers without * were called inactive.

How did COc1ccc(-n2cccc2/C=C/[N+](=O)[O-])cc1 do in these assays?
Insulin prom up: -0.16; Autophagy mod: inactive; MT stabilizer: 3.8; bCat nuc transl: 9.4; Dynein transport: -3.84*; Dynein confirm: active

Results for C=CCn1c(C)cc(C(=O)Cn2ncc(Cl)c(Cl)c2=O)c1C ?
Insulin prom up: inconclusive; Autophagy mod: inactive; MT stabilizer: 2.9; bCat nuc transl: -1.5; Dynein transport: -4.58*; Dynein confirm: active

What do the screens show for `O=C(CSc1nncs1)Nc1ccc(S(=O)(=O)N2CCCC2)cc1`?
Insulin prom up: -0.04; Autophagy mod: inactive; MT stabilizer: 1.6; bCat nuc transl: -3.9; Dynein transport: -1.21

Results for O=S(=O)(Cc1ccccc1Cl)NCc1ccccc1 ?
Autophagy mod: inactive; MT stabilizer: 1.6; bCat nuc transl: -0.8; Dynein transport: -0.41

How did O=C(Nc1ccccc1)C1=C(c2ccccc2)S(=O)(=O)CCS1(=O)=O do in these assays?
Autophagy mod: inactive; MT stabilizer: 1.6; bCat nuc transl: 3.1; Dynein transport: -4.55*; Dynein confirm: inactive

How did Cc1onc(-c2c(Cl)cccc2Cl)c1-c1nc2cc(Cl)ccc2c(=O)o1 do in these assays?
Insulin prom up: 1.33; bCat nuc transl: -0.7; Dynein transport: -4.13*; Dynein confirm: active

What do the screens show for `CC(/C=N/n1c(COc2ccccc2)n[nH]c1=S)=C\c1ccco1`?
Insulin prom up: -0.89; bCat nuc transl: -0.5; Dynein transport: -3.96*; Dynein confirm: inactive

What do the screens show for `Cn1nc(C(C)(C)C)cc1NC(=O)Nc1cc(Cl)cc(Cl)c1`?
Insulin prom up: -0.16; bCat nuc transl: -1.8; Dynein transport: 0.0779

What do the screens show for `COc1ccc(-n2c(-c3ccc(Br)cc3)c[n+]3c2CCc2ccccc2-3)cc1`?
Insulin prom up: -1.98; Autophagy mod: inactive; MT stabilizer: 2.1; bCat nuc transl: -0.7; Dynein transport: -0.108

What do the screens show for `CCc1nnc(NC(=O)CSc2nnc(Cc3ccccc3)n2-c2ccccc2)s1`?
Insulin prom up: 0.46; Autophagy mod: inactive; MT stabilizer: 5.5; bCat nuc transl: -4.7; Dynein transport: -0.083

Results for Cn1ncc(SCc2ccccc2)c(Cl)c1=O ?
Insulin prom up: -1.01; bCat nuc transl: 1.3; Dynein transport: -1.78

What do the screens show for `CCOC(=O)C(NC(=O)c1cccc(Cl)c1)(Nc1sc2c(c1C(N)=O)CCC2)C(F)(F)F` (centres undefined)?
Insulin prom up: -0.03; Autophagy mod: inactive; MT stabilizer: 2.2; bCat nuc transl: 0.4; Dynein transport: -4.49*; Dynein confirm: active

What do the screens show for `CN1CCN(C2=C(Cl)C(=O)N(c3cccc(Cl)c3)C2=O)CC1`?
Insulin prom up: 0.07; Autophagy mod: inactive; MT stabilizer: 1.1; bCat nuc transl: -3.9; Dynein transport: -0.782

What do the screens show for `CC1=CC(C)(C)Nc2ccc(OC(=O)c3cccnc3)cc21`?
Insulin prom up: 1.74; Autophagy mod: inactive; MT stabilizer: 13.8; bCat nuc transl: 0.2; Dynein transport: -3.56*; Dynein confirm: inactive

What do the screens show for `O=C(NCc1cccnc1)C1CCCN(S(=O)(=O)c2ccccc2)C1` (centres undefined)?
Insulin prom up: 1.44; Autophagy mod: inactive; MT stabilizer: 3.2; bCat nuc transl: -2.2; Dynein transport: -0.647

How did COc1ccc(Br)cc1/C(C)=N/NC1=NCCN1 do in these assays?
Insulin prom up: -3.4; Autophagy mod: inactive; MT stabilizer: 1.2; bCat nuc transl: 0.9; Dynein transport: 0.438

What do the screens show for `Cc1cccc(NC(=O)CN2C(=O)N/C(=C/c3ccc(C)s3)C2=O)c1`?
Insulin prom up: 1.72; Autophagy mod: inactive; MT stabilizer: 3.6; bCat nuc transl: -1.1; Dynein transport: -4.5; Dynein confirm: inconclusive

How did CCNc1ccc(Br)cc(C(=O)/C=C/c2c(Cl)cccc2Cl)c1=O do in these assays?
Insulin prom up: inconclusive; Autophagy mod: active; MT stabilizer: 38.5; bCat nuc transl: 7.0; Dynein transport: -5.6; Dynein confirm: active

Results for O=C(Cc1cccs1)NNC(=O)C12CC3CC(CC(C3)C1)C2 ?
Insulin prom up: 0.59; Autophagy mod: inactive; MT stabilizer: 2.8; bCat nuc transl: -0.4; Dynein transport: -0.665
